Data as given in ChEMBL document CHEMBL4052826, “Design and Synthesis of Novel Reactive Oxygen Species Inducers for the Treatment of Pancreatic Ductal Adenocarcinoma” (J Med Chem, 2018).
The source made the active and inactive calls. The calls are words filed in the database; no cut-off is given here.

How the values were obtained:
[1] = tested on: BXPC-3; test: Induction of unfolded protein response in human BxPC3 cells assessed as upregulation of CHOP expression at 2 uM by Western blot analysis; format: functional, cell-based; details: TDE = time-dependent effect
How it was run: (§1)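 Immunoblotting. Cells (4×10^5) in 60 mm dishes were treated, lysed 30 min at 4°C and quantified by BCA. 40 μg protein was run on SDS-PAGE and transferred to PVDF. Primary antibodies (1:1000) incubated overnight at 4°C, then Dylight 800 secondary, with fluorescent scanning. Bands were normalized to GAPDH or actin loading controls. Mean ± SD, three independent experiments, Student's t-test.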

[2] = Cytotoxicity against HPDEC assessed as decrease in cell proliferation after 72 hrs by MTT assay; format: cell-based; details: Homo sapiens
How it was run: (§2)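 MTT assay. Cells (3000–8000/well) attached overnight in RPMI1640 with 10% FBS; the GR line was kept with 200 nM gemcitabine. Serial dilutions (30 nM–10 μM for most lines) were applied for 72 h. MTT was added at a final 300 μg/mL for 3 h at 37°C, formazan was dissolved in DMSO and A570 read. Inhibition = (1 − OD treated/OD control) × 100. IC50 given as mean ± SD, three independent experiments.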

[3] = tested on: Mus musculus; test: Toxicity in NOD/SCID mouse xenografted with human MIAPaCa2 cells assessed as microscopic changes in lung at 5 mg/kg, ip administered 5 times a week until day 44 by hematoxylin and eosin staining-based inverted microscopic method; format: organism-based; details: in vivo
How it was run: (§3)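 Necropsy after the 44-day ip course in MIA PaCa-2 xenograft-bearing NOD/SCID mice: heart, kidney, liver, lung, spleen and pancreas fixed in 10% neutral buffered formalin, paraffin-embedded, sectioned and stained with hematoxylin and eosin. Sections examined by inverted microscope at 20X, compared with vehicle-treated animals.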

[4] = tested on: MIA PaCa-2; test: Cytotoxicity against gemcitabine-resistant human MIAPaCa2 cells assessed as decrease in cell proliferation after 72 hrs by MTT assay; format: functional, cell-based; how it was run: as §2
[5] = tested on: Mus musculus; test: Induction of unfolded protein response in tumor of NOD/SCID mouse xenografted with MIAPaCa2 cells assessed as upregulation of CHOP expression at 5 mg/kg, ip administered 5 times a week until day 44 by Western blot method; format: functional, organism-based
How it was run: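 Dosed ip in 5% DMSO/60% propylene glycol/35% saline, five days on/two off, until day 44, versus vehicle. Tumor lysates immunoblotted with primary antibodies, Dylight 800 secondary, fluorescent scan.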

[6] = tested on: MIA PaCa-2; test: Induction of unfolded protein response in human MIAPaCa2 cells assessed as upregulation of GRP78 expression at 2 uM by Western blot analysis; format: functional, cell-based; details: TDE = time-dependent effect; how it was run: as §1
[7] = tested on: Mus musculus; test: Toxicity in NOD/SCID mouse xenografted with human MIAPaCa2 cells assessed as microscopic changes in spleen at 5 mg/kg, ip administered 5 times a week until day 44 by hematoxylin and eosin staining-based inverted microscopic method; format: organism-based; details: in vivo; how it was run: as §3
[8] = tested on: MIA PaCa-2; test: Downregulation of Sp4 gene expression in human MIAPaCa2 cells at IC50 to 5 times IC50 after 4 hrs by Bru-seq analysis; format: functional, cell-based
[9] = tested on: PANC-1; test: Induction of unfolded protein response in human PANC1 cells assessed as upregulation of GRP78 expression at 2 uM by Western blot analysis; format: functional, cell-based; details: TDE = time-dependent effect
How it was run: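 Cells (4×10^5) seeded in 60 mm dishes, cultured in RPMI1640 with 10% FBS, 5% CO2, 37°C, then compound-treated. Lysed 30 min at 4°C, BCA-quantified, 40 μg protein resolved by SDS-PAGE, transferred to PVDF, probed overnight at 4°C with primary antibodies (1:1000; GAPDH or actin loading control), then Dylight 800 secondary; fluorescence scanned. Bands normalized to loading control; mean ± SD, three independent experiments.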

[10] = tested on: MIA PaCa-2; test: Induction of unfolded protein response in human MIAPaCa2 cells assessed as upregulation of CHOP expression at 2 uM by Western blot analysis; format: functional, cell-based; details: TDE = time-dependent effect; how it was run: as §1
[11] = tested on: MIA PaCa-2; test: Inhibition of mtDNA transcription from HSP2 promoter in human MIAPaCa2 cells at 5 times IC50 after 4 hrs by Bru-seq analysis; format: functional, cell-based
How it was run: (§4)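 Nascent RNA sequencing (Bru-seq): 4×10^6 MIA PaCa-2 cells seeded in 10 cm dishes, treated next day for 4 h with drug or DMSO. Bromouridine (2 mM final) added for the last 30 min. Total RNA taken in TRIZOL; labeled RNA immunocaptured, converted to cDNA libraries and deep sequenced. Signal compared with DMSO-treated cells.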

[12] = tested on: Mus musculus; test: Toxicity in NOD/SCID mouse xenografted with human MIAPaCa2 cells assessed as microscopic changes in heart at 5 mg/kg, ip administered 5 times a week until day 44 by hematoxylin and eosin staining-based inverted microscopic method; format: organism-based; details: in vivo; how it was run: as §3
[13] = tested on: Mus musculus; test: Toxicity in NOD/SCID mouse xenografted with human MIAPaCa2 cells assessed as body weight loss at 5 mg/kg, ip administered 5 times a week until day 44 followed by dose escalation up to 20 mg/kg until day 67; format: organism-based; details: in vivo
How it was run: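 After a 44-day course (ip, five days on/two off, in 5% DMSO/60% propylene glycol/35% saline), two mice per group stayed on study and dose was gradually raised from 5 to 20 mg/kg until day 67 in MIA PaCa-2 flank xenografts in NOD/SCID mice. Body weight monitored; mean ± SEM.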

[14] = tested on: MIA PaCa-2; test: Induction of apoptosis signaling in human MIAPaCa2 cells at 5 times IC50 after 4 hrs by IPA analysis; format: functional, cell-based
[15] = tested on: MIA PaCa-2; test: Antitumor activity against human MIAPaCa2 cells xenografted in NOD/SCID mouse assessed as tumor volume at 5 mg/kg, ip administered 5 times a week co-administered with gemcitabine at 15 mg/kg administered once a week for 48 days (reference value: 1503 +/- 189 mm'3); format: functional
How it was run: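 MIA PaCa-2 subcutaneous xenografts in NOD/SCID mice, randomized at 75 mm3. Test agent was given at 5 mg/kg five times a week. Gemcitabine was given at 15 mg/kg either once weekly for 48 days or twice weekly for 15 days. Groups were n=3–4. Tumor volume was measured by caliper, given as mean ± SEM, and compared by unpaired t test.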

[16] = tested on: MIA PaCa-2; test: Cytotoxicity against human MIAPaCa2 cells assessed as decrease in cell proliferation after 72 hrs in presence of NAC by MTT assay; format: functional, cell-based
How it was run: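 MIA PaCa-2 cells were treated for 72 h with compound in the presence of 5 mM NAC. Viability was read by MTT (final 300 μg/mL, 3 h, A570). Mean ± SD of three independent experiments.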

[17] = tested on: MIA PaCa-2; test: Induction of reactive oxygen species generation in human MIAPaCa2 cells assessed as upregulation of HMOX1 gene expression after 4 hrs by Bru-seq analysis; format: functional, cell-based
[18] = tested on: MIA PaCa-2; test: Antitumor activity against human MIAPaCa2 cells xenografted in NOD/SCID mouse assessed as tumor volume at 5 mg/kg, ip administered 5 times a week until day 44 (reference value: 1291 +/- 168 mm'3); format: functional
[19] = tested on: MIA PaCa-2; test: Induction of unfolded protein response in human MIAPaCa2 cells assessed as upregulation of HSPA5 gene expression after 4 hrs by Bru-seq analysis; format: functional, cell-based; how it was run: as §4
[20] = Induction of compound aggregation
[21] = tested on: Mus musculus; test: Toxicity in NOD/SCID mouse xenografted with human MIAPaCa2 cells assessed as microscopic changes in liver at 5 mg/kg, ip administered 5 times a week until day 44 by hematoxylin and eosin staining-based inverted microscopic method; format: organism-based; details: in vivo; how it was run: as §3

O=C1C(Nc2ccc(-c3ccccc3)cc2)=CC(=O)c2ncncc21
Activity [1]: Tde | IC50 [2]: 2700 nM | Activity [3]: Non-Toxic | Activity [4]: Dose-dependent effect | IC50 ([4]; MIA PaCa-2, 72 h): 1000 nM | Activity [5]: Active | Activity [6]: Tde | Activity [7]: Non-Toxic | Activity [8]: inactive | Activity [9]: Tde | Activity [10]: Tde | inhibition [11]: Active | Activity [12]: Non-Toxic | Activity [13]: Non-Toxic | Activity [14]: Active | Activity [15]: 163 mm3 | Activity [16]: inactive | Activity [17]: Dose-dependent effect | Activity [18]: 308 mm3 | Activity [19]: Dose-dependent effect | Activity [20]: Active | Activity [21]: Non-Toxic
